Measured values: ChEMBL document CHEMBL4257484, “Membrane-active antimicrobial poly(amino-modified alkyl) β-cyclodextrins synthesized via click reactions” (Medchemcomm, 2018)
Values after ≈ are worked out from the molar mass of the structure shown.

Assays:
[1] = tested on: Pseudomonas aeruginosa; assay: Antibacterial activity against drug-sensitive Pseudomonas aeruginosa PAO1 after 20 hrs by liquid microdilution method; assay type: functional; conditions: PAO1, 20 h
Procedure, shortened: (§1)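 Two-fold serial dilutions of compound in Mueller–Hinton broth, inoculated with 1 × 10^4 cells and cultured at 37 °C for 20 h in microtiter wells.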

[2] = tested on: Staphylococcus aureus; assay: Antibacterial activity against methicillin-resistant Staphylococcus aureus MS29202 after 18 to 20 hrs by agar dilution method; assay type: functional
Procedure, shortened: (§2)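 Agar dilution per CLSI. Overnight broth cultures were diluted 100-fold, and one loopful (about 10^5 to 10^4 CFU) was spotted onto agar plates containing the CD. Growth was scored after 18–20 h at 37 °C. MIC values are in µM.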

[3] = Hemolytic activity in rabbit RBC at 10 uM after 20 mins relative to control; assay type: ADME, cell-based, Oryctolagus cuniculus, Erythrocyte; conditions: rabbit red blood cells (erythrocytes), read-out: Activity
Procedure, shortened: (§3)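 Rabbit erythrocytes suspended in 150 mM NaCl/10 mM Hepes-NaOH, pH 7.4, at 0.5% hematocrit (final) and incubated with compound at 37 °C. The table footnote gives 20 min; the methods section gives 30 min. Hemolysis was read as absorbance at 540 nm, with 50 µM lysolecithin defining 100% hemolysis.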

[4] = Hemolytic activity in rabbit RBC at 50 uM after 20 mins relative to control; assay type: ADME, cell-based, Oryctolagus cuniculus, Erythrocyte; conditions: rabbit red blood cells (erythrocytes), read-out: Activity; procedure, shortened: as §3
[5] = tested on: Enterococcus faecalis; assay: Antibacterial activity against drug-resistant Enterococcus faecalis MS29030 after 18 to 20 hrs by agar dilution method; assay type: functional; procedure, shortened: as §2
[6] = tested on: Staphylococcus aureus; assay: Antibacterial activity against methicillin-sensitive Staphylococcus aureus FDA 209P after 20 hrs by liquid microdilution method; assay type: functional; procedure, shortened: as §1
[7] = tested on: Escherichia coli; assay: Antibacterial activity against drug-sensitive Escherichia coli K-12 W3110 after 20 hrs by liquid microdilution method; assay type: functional; conditions: K-12 substr. W3110, 20 h; procedure, shortened: as §1
[8] = tested on: Streptococcus agalactiae; assay: Antibacterial activity against drug-resistant Streptococcus agalactiae B1 after 18 to 20 hrs by agar dilution method; assay type: functional; procedure, shortened: as §2
[9] = Lipophilicity, log P of the compound; assay type: physicochemical; conditions: octanol/water
[10] = Hemolytic activity in rabbit RBC at 1 uM after 20 mins relative to control; assay type: ADME, cell-based, Oryctolagus cuniculus, Erythrocyte; conditions: rabbit red blood cells (erythrocytes), read-out: Activity; procedure, shortened: as §3
[11] = Hemolytic activity in rabbit RBC at 5 uM after 20 mins relative to control; assay type: ADME, cell-based, Oryctolagus cuniculus, Erythrocyte; conditions: rabbit red blood cells (erythrocytes), read-out: Activity; procedure, shortened: as §3
[12] = tested on: Salmonella typhimurium; assay: Antibacterial activity against drug-sensitive Salmonella typhimurium LT2 after 20 hrs by liquid microdilution method; assay type: functional, Salmonella enterica subsp. enterica serovar Typhimurium; conditions: Salmonella enterica, LT2, 20 h; procedure, shortened: as §1
[13] = Hemolytic activity in rabbit RBC at 20 uM after 20 mins relative to control; assay type: ADME, cell-based, Oryctolagus cuniculus, Erythrocyte; conditions: rabbit red blood cells (erythrocytes), read-out: Activity; procedure, shortened: as §3
[14] = tested on: Enterococcus faecium; assay: Antibacterial activity against drug-resistant Enterococcus faecium MS29120 after 18 to 20 hrs by agar dilution method; assay type: functional; procedure, shortened: as §2
[15] = tested on: Enterococcus faecalis; assay: Antibacterial activity against vancomycin-resistant Enterococcus faecalis MS29016 after 18 to 20 hrs by agar dilution method; assay type: functional; procedure, shortened: as §2
[16] = tested on: Bacillus subtilis; assay: Antibacterial activity against drug-sensitive Bacillus subtilis 168 after 20 hrs by liquid microdilution method; assay type: functional; conditions: subsp. subtilis str. 168, 20 h; procedure, shortened: as §1
[17] = Hemolytic activity in rabbit RBC at 2 uM after 20 mins relative to control; assay type: ADME, cell-based, Oryctolagus cuniculus, Erythrocyte; conditions: rabbit red blood cells (erythrocytes), read-out: Activity; procedure, shortened: as §3
[18] = tested on: Staphylococcus aureus; assay: Antibacterial activity against Staphylococcus aureus FDA 209P assessed as decrease in cell viability after 30 mins by colony counting method; assay type: functional; conditions: 0.5 h
Procedure, shortened: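 S. aureus washed twice and suspended at 2 × 10^9 cells per cm3 in 100 mM choline chloride/50 mM Mops-Tris, pH 7.2. Exposed to CD at 37 °C for 30 min. An aliquot was diluted in physiological saline, plated on polypeptone/yeast extract/NaCl agar and incubated overnight at 37 °C. Viability was taken from colony counts; LC50 is the concentration giving 50% viability.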

[19] = tested on: Staphylococcus aureus; assay: Induction of membrane disruption in methicillin-sensitive Staphylococcus aureus FDA 209P assessed as increase in K+ efflux after 30 mins; assay type: functional; conditions: 0.5 h, read-out: ED50 (the source's name)
Procedure, shortened: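 S. aureus washed twice and suspended at 2 × 10^9 cells per cm3 in 100 mM choline chloride/50 mM Mops-Tris, pH 7.2, then exposed to compound at 37 °C for 30 min. Released K+ was measured in the centrifuged supernatant with a K+-selective electrode. Melittin (10 µM) defined 100% efflux, and ED50 is the concentration giving 50% efflux.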

SMILES | MIC [1] | MIC [2] | hemolysis at 20 min, 10 µM [3] | hemolysis at 20 min, 50 µM [4] | MIC [5] | MIC [6] | MIC [7] | MIC [8] | logP [9] | hemolysis at 20 min, 1 µM [10] | hemolysis at 20 min, 5 µM [11] | MIC [12] | hemolysis at 20 min, 20 µM [13] | MIC [14] | MIC [15] | MIC [16] | hemolysis at 20 min, 2 µM [17] | LC50 [18] | EC50 [19]
CCCCNCc1cn(C[C@H]2O[C@@H]3O[C@H]4[C@H](O)[C@@H](O)[C@@H](O[C@H]5[C@H](O)[C@@H](O)[C@@H](O[C@H]6[C@H](O)[C@@H](O)[C@@H](O[C@H]7[C@H](O)[C@@H](O)[C@@H](O[C@H]8[C@H](O)[C@@H](O)[C@@H](O[C@H]9[C@H](O)[C@@H](O)[C@@H](O[C@H]2[C@H](O)[C@H]3O)O[C@@H]9Cn2cc(CNCCCC)nn2)O[C@@H]8Cn2cc(CNCCCC)nn2)O[C@@H]7Cn2cc(CNCCCC)nn2)O[C@@H]6Cn2cc(CNCCCC)nn2)O[C@@H]5Cn2cc(CNCCCC)nn2)O[C@@H]4Cn2cc(CNCCCC)nn2)nn1 | > 44 µM | > 44 µM | 0% | 0% | > 44 µM | 11 to 22 µM (≈ 23 to 45.9 µg/mL) | > 44 µM | > 44 µM | -0.9 | 0% | 0% | > 44 µM | 0% | > 44 µM | > 44 µM | 11 µM (≈ 23 µg/mL) | 0% | > 50 µM | > 50 µM
CCCC(C)CCNCc1cn(C[C@H]2O[C@@H]3O[C@H]4[C@H](O)[C@@H](O)[C@@H](O[C@H]5[C@H](O)[C@@H](O)[C@@H](O[C@H]6[C@H](O)[C@@H](O)[C@@H](O[C@H]7[C@H](O)[C@@H](O)[C@@H](O[C@H]8[C@H](O)[C@@H](O)[C@@H](O[C@H]9[C@H](O)[C@@H](O)[C@@H](O[C@H]2[C@H](O)[C@H]3O)O[C@@H]9Cn2cc(CNCCC(C)CCC)nn2)O[C@@H]8Cn2cc(CNCCC(C)CCC)nn2)O[C@@H]7Cn2cc(CNCCC(C)CCC)nn2)O[C@@H]6Cn2cc(CNCCC(C)CCC)nn2)O[C@@H]5Cn2cc(CNCCC(C)CCC)nn2)O[C@@H]4Cn2cc(CNCCC(C)CCC)nn2)nn1 (stereo not given in full) | 10 µM (≈ 23.8 µg/mL) | 40 µM (≈ 95.3 µg/mL) | 99% | 119% | > 40 µM | 3 to 20 µM (≈ 7.15 to 47.7 µg/mL) | 5 µM (≈ 11.9 µg/mL) | 20 µM (≈ 47.7 µg/mL) | 0.27 | 10% | 73% | 10 µM (≈ 23.8 µg/mL) | 108% | 20 µM (≈ 47.7 µg/mL) | 40 µM (≈ 95.3 µg/mL) | 10 µM (≈ 23.8 µg/mL) | 30% | – | –
NC(Cc1ccccc1)c1cn(C[C@H]2O[C@@H]3O[C@H]4[C@H](O)[C@@H](O)[C@@H](O[C@H]5[C@H](O)[C@@H](O)[C@@H](O[C@H]6[C@H](O)[C@@H](O)[C@@H](O[C@H]7[C@H](O)[C@@H](O)[C@@H](O[C@H]8[C@H](O)[C@@H](O)[C@@H](O[C@H]9[C@H](O)[C@@H](O)[C@@H](O[C@H]2[C@H](O)[C@H]3O)O[C@@H]9Cn2cc(C(N)Cc3ccccc3)nn2)O[C@@H]8Cn2cc(C(N)Cc3ccccc3)nn2)O[C@@H]7Cn2cc(C(N)Cc3ccccc3)nn2)O[C@@H]6Cn2cc(C(N)Cc3ccccc3)nn2)O[C@@H]5Cn2cc(C(N)Cc3ccccc3)nn2)O[C@@H]4Cn2cc(C(N)Cc3ccccc3)nn2)nn1 (stereo not given in full) | > 41 µM | 41 µM (≈ 95.4 µg/mL) | 6% | 4% | > 41 µM | 21 µM (≈ 48.9 µg/mL) | 21 µM (≈ 48.9 µg/mL) | 21 µM (≈ 48.9 µg/mL) | -0.67 | 5% | 3% | > 41 µM | 4% | 21 µM (≈ 48.9 µg/mL) | > 41 µM | 5 µM (≈ 11.6 µg/mL) | 4% | – | –
CC(C)CCNCc1cn(C[C@H]2O[C@@H]3O[C@H]4[C@H](O)[C@@H](O)[C@@H](O[C@H]5[C@H](O)[C@@H](O)[C@@H](O[C@H]6[C@H](O)[C@@H](O)[C@@H](O[C@H]7[C@H](O)[C@@H](O)[C@@H](O[C@H]8[C@H](O)[C@@H](O)[C@@H](O[C@H]9[C@H](O)[C@@H](O)[C@@H](O[C@H]2[C@H](O)[C@H]3O)O[C@@H]9Cn2cc(CNCCC(C)C)nn2)O[C@@H]8Cn2cc(CNCCC(C)C)nn2)O[C@@H]7Cn2cc(CNCCC(C)C)nn2)O[C@@H]6Cn2cc(CNCCC(C)C)nn2)O[C@@H]5Cn2cc(CNCCC(C)C)nn2)O[C@@H]4Cn2cc(CNCCC(C)C)nn2)nn1 | > 43 µM | 21 µM (≈ 45.9 µg/mL) | 0% | 0% | > 43 µM | 3 to 5 µM (≈ 6.56 to 10.9 µg/mL) | > 43 µM | 11 µM (≈ 24.1 µg/mL) | -0.57 | 0% | 0% | > 43 µM | 0% | 21 µM (≈ 45.9 µg/mL) | > 43 µM | 1 µM (≈ 2.19 µg/mL) | 0% | – | –
